Test results from PubChem BioAssay AID624402 (The Scripps Research Institute Molecular Screening Center, 2012).
Calls of active or inactive are those of the source.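 How the source made its calls: active means binding altered by at least 10% in every panel; inactive means the rest.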

System: aryl hydrocarbon receptor (Cavia porcellus)
Assay: AhR activators driving DRE binding, late-stage follow-up, counter-screen for AhR activator project, biochemical, radiometric EMSA, guinea pig liver cytosol (AID 624402)
Settings: stronger effect = higher value
Procedure, shortened: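 Assay system – guinea pig liver cytosol containing native aryl hydrocarbon receptor · Medium – HEDG buffer at pH 7.5 · Probe or stimulus – Poly dIdC and [32P]-DRE probe · Dosing – single 10 µM compound dose per reaction · Schedule – 2.5 h compound exposure at room temperature, 15 min per later addition · Detection – radiometric EMSA, phosphorimaging · Repeats – triplicates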

Row | Structure (SMILES) | inhibition (run 1, at 10 µM) | inhibition (run 2, at 10 µM)
1 | Cc1cccc(NC(=O)c2cc(-c3ccc(C)cc3O)n[nH]2)c1 | 8.2% (inactive) | 4.3% (inactive)
2 | O=C(CSc1nc2ccccc2s1)Nc1ccc(Cl)cn1 | 16.3% | 19.4%
3 | Cc1cc(Nc2ccc(F)cc2)nc(N)n1 | 9.6% (inactive) | 5.6% (inactive)
4 | Cc1ccc(O)c(-c2cc(-c3ccccc3Cl)[nH]n2)c1 | 58.4% | 51.9%
5 | Nc1nc(Cl)cc(Nc2ccccc2F)n1 | 15.4% | 12.5%
6 | Cc1csc(SCC(=O)Nc2ccccn2)n1 | 6.2% (inactive) | 6.7% (inactive)
7 | Cc1ccnc(NC(=O)CSc2nc3ccccc3s2)c1 | 19.7% | 17.3%
8 | COc1ccc(Nc2cc(Cl)nc(N)n2)cc1 | 10% (inactive) | 7.1% (inactive)
9 | O=C(CSc1nc(-c2ccc(F)cc2)cs1)Nc1ccccn1 | 9.5% (inactive) | 7.1% (inactive)
10 | CN(Cc1cc(-c2cccs2)n[nH]1)Cc1coc2ccccc2c1=O | 22.1% | 19%
11 | COc1ccc(O)c(-c2cc(-c3cccs3)[nH]n2)c1 | 6.4% (inactive) | 5.5% (inactive)
12 | Cc1ccc(NC(=O)c2ccc(C(=O)Nc3ccc(C)cc3C)nc2)c(C)c1 | 13.3% | 9.3% (inactive)
13 | Cc1ccc(-c2cc(-c3ccc(Cl)cc3)n[nH]2)c(O)c1 | 32.8% | 28.8%
14 | CCOC(=O)c1c(C)nn(-c2cc(Cl)ccc2Cl)c1C | 8.4% (inactive) | 5.4% (inactive)
15 | Cc1ccc(-c2cc(-c3cccc(F)c3)n[nH]2)c(O)c1 | 42.7% | 39.8%
16 | Cc1cccc(C)c1NC(=O)c1ccc(C(=O)Nc2c(C)cccc2C)nc1 | 8.6% (inactive) | 9% (inactive)
17 | CCOc1ccccc1NC(=O)c1ccc(C(=O)Nc2ccccc2OCC)nc1 | 6.4% (inactive) | 4.4% (inactive)
18 | O=C(CSc1nc2ccccc2s1)Nc1ccccn1 | 41.3% | 38.5%
19 | Cc1cc(Br)cc(C)c1Nc1ccnc(Nc2ccc(C#N)cc2)n1 | 5.8% (inactive) | 5.3% (inactive)
20 | COc1ccc(NC(=O)c2ccc(C(=O)Nc3ccc(OC)cc3OC)nc2)c(OC)c1 | 6.9% (inactive) | 11.8% (inactive)
21 | Cc1ccc(-c2cc(-c3ccc(F)cc3)n[nH]2)c(O)c1 | 50.8% | 47.5%
22 | COc1ccc(Nc2cc(Cl)nc(N)n2)cc1OC | 7.5% (inactive) | 5.6% (inactive)
23 | Nc1nc(Cl)cc(Nc2ccc(Oc3ccccc3)cc2)n1 | 10.9% (inactive) | 8.5% (inactive)
24 | COc1ccc(-c2cc(-c3ccc(C)cc3O)[nH]n2)cc1 | 4.8% (inactive) | 3.2% (inactive)
25 | COc1ccc(Cl)cc1NC(=O)c1ccc(C(=O)Nc2cc(Cl)ccc2OC)nc1 | 9.7% (inactive) | 8.4% (inactive)
